Test results reported in paper PMC4281931 (Anticancer research, 2013).

Biological target: PARP-1 (poly ADP-ribose polymerase) (Homo sapiens, UniProt P09874)
Assay: PARP-1 chemiluminescent assay kit
Type: biochemical
Settings: read-out: % (inhibition at 21.35 μM)
Outline: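 Human PARP-1 activity was measured with a chemiluminescent kit, run per the maker's protocol. PARP-1 incorporates biotinylated NAD into biotinyl-poly(ADP-ribose) on immobilized histone substrate. The biotinylated substrate was incubated with the test compound at several concentrations in assay buffer containing PARP-1 enzyme. The read-out was chemiluminescence.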

Sequence of PARP-1 (poly ADP-ribose polymerase) (P09874 2-1014): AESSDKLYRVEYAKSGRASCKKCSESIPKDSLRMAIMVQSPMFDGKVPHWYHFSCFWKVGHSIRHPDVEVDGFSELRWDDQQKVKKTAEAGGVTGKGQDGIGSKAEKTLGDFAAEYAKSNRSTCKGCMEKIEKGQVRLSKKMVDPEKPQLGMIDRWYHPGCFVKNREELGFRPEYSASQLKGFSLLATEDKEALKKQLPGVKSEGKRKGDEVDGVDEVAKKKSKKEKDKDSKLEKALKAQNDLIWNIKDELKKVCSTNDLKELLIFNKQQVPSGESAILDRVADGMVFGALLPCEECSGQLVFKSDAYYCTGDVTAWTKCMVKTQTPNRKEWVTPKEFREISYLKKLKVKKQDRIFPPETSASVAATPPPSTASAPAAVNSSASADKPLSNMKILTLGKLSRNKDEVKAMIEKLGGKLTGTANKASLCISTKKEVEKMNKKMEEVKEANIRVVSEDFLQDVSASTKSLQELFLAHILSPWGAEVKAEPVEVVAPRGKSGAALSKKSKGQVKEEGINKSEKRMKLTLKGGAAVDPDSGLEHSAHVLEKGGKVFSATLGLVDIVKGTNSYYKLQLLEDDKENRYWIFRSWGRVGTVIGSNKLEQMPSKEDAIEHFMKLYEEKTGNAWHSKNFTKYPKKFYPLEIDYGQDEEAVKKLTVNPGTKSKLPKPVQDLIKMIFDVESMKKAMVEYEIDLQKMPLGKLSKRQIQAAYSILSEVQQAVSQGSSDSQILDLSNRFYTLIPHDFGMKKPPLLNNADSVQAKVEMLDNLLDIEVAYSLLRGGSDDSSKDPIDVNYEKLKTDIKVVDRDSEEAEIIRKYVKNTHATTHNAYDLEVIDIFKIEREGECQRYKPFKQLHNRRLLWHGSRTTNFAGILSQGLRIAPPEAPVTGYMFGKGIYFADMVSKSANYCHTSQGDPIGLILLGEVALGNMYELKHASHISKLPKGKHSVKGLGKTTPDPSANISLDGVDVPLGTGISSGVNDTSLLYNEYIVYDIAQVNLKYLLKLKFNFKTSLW

For `O=C1C[C@@H](c2ccccc2)Oc2c(Cc3ccccc3O)c(O)c(Cc3ccccc3O)c(O)c21` [dichamanetin], which inhibition at 21.35 µM is on record?
The inhibition at 21.35 µM was 96.2%.
